Results gathered from unrelated publications.
Lines come from different studies, so protocols differ.
Target: Serine/threonine-protein kinase Sgk3 (SGK3, Homo sapiens, UniProt Q96BR1)
Sequence (Q96BR1 1-496, as in one of the studies): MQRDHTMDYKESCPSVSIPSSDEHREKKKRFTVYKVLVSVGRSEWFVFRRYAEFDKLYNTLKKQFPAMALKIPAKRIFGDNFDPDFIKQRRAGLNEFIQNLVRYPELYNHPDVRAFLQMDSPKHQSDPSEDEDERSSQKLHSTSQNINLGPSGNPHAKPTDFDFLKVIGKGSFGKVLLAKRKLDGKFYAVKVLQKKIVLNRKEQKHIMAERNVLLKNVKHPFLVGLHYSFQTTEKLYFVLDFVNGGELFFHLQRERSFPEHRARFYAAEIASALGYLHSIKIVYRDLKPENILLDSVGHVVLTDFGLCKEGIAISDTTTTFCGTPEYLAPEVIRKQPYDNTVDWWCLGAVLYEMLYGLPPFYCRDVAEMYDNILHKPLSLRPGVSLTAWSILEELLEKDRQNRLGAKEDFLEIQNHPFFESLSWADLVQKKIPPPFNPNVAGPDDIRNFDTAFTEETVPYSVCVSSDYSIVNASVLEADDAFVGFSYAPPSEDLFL

`Cn1cc(Cl)c2c(Oc3c(F)cc(Nc4cc(Cl)nc(N)n4)cc3F)ccnc21` gave a remaining binding of 90% (cell-free assay; competition with immobilised ligand; 0.1 µM).
`C[C@@H](c1ccc(-n2cnc3c(N)ncnc32)cc1)N1CCc2nn(C)c(Cc3ccccc3)c2C1=O` has a remaining binding of 93% (binding; competition with immobilised ligand; 0.1 µM).
`CN(c1nccc(-c2cnn3ncccc23)n1)C1CC1` has a remaining binding of 99% (binding; 1 µM).
The remaining binding of `C=CC(=O)N1CCC(C(=O)NCC(=O)N2CCN(c3nc(-c4cnc(N)nc4C(F)F)nc(N4CCOCC4)n3)CC2)CC1` is reported as 100% (binding; competition with immobilised ligand; 1 µM).
With `O=C(NCc1ncc(C(F)(F)F)cc1Cl)c1ccc2c(c1)C1(CCS(=O)(=O)CC1)[C@H](C1CC1)N2S(=O)(=O)c1ccc(F)cc1` the remaining binding was 99% (cell-free assay; competition with immobilised ligand; 1 µM).
`O=C(NCCCN1CCOCC1)c1ccc(Nc2nccc(-c3cc4ccccc4s3)n2)cc1` gave a remaining binding of 29% (binding; competition with immobilised ligand; 1 µM).
The remaining binding of `c1cncc(-c2cccc(Nc3nccc(NC4CCCCC4)n3)c2)c1` is reported as 58% (binding; competition with immobilised ligand; 10 µM).
For `Cc1noc([C@H]2C[C@@H](c3ccc(C(F)(F)F)cc3)CN(C(=O)N3CCS(=O)(=O)C3)C2)n1`, the remaining binding was 100% (cell-free assay; competition with immobilised ligand; 1 µM).
For `O=C(NCCCN1CCOCC1)c1ccc(Nc2ncc(Cl)c(-c3ccc(Cl)s3)n2)cc1`, the remaining binding was 45% (binding; competition with immobilised ligand; 1 µM).
For `COc1cnc(Nc2cccc(S(N)(=O)=O)c2)nc1N1CCN(c2ccccc2)CC1`, the remaining binding was 72% (binding; competition with immobilised ligand; 1 µM).
The remaining binding of `O=C(Nc1c[nH]nc1C(=O)NC1CCNCC1)c1cc(F)cc(F)c1` is reported as 100% (binding; competition with immobilised ligand; 1 µM).
`CN(CCCC(F)(F)F)c1nccc(-c2cnn3ncccc23)n1` gave a remaining binding of 97% (binding; 1 µM).
The remaining binding of `COc1cnc(Nc2cccc(S(N)(=O)=O)c2)nc1N1CCN(c2ccccc2)C(=O)C1` is reported as 100% (binding; competition with immobilised ligand; 1 µM).
For `N[C@@H]1CCN(c2nccc(-c3cnn4ncccc34)n2)C1`, the remaining binding was 100% (binding; 1 µM).
With `Cc1cnc(Nc2ccc(C(=O)N3CCC(N4CCCC4)CC3)cc2)nc1-c1cc2ccccc2s1` the remaining binding was 7.3% (binding; competition with immobilised ligand; 1 µM).
With `CN(C)c1nccc(-c2cnc3ncccn23)n1` the remaining binding was 79% (binding; 1 µM).
`COc1cccc(CNC(=O)c2nc3scc(COCc4ccc(C(=O)O)cc4)c3c(=O)[nH]2)c1` has a remaining binding of 69.2% (cell-free assay; competition with immobilised ligand; 1 µM).
`CC1CCCN1c1nccc(-c2cnn3ncccc23)n1` (stereo not drawn) gave a remaining binding of 86% (binding; 1 µM).
With `Cc1c(NC(=O)c2cc(C(N)=O)nc3cc(F)ccc23)c(C(F)(F)F)nn1Cc1ccc(C(C)(C)C)cc1` the remaining binding was 94% (cell-free assay; competition with immobilised ligand; 1 µM).
The remaining binding of `CN(C)c1nccc(-c2cnn3ncccc23)n1` is reported as 100% (binding; 1 µM).
With `O=C(NCCCC1CCCCC1)c1ccc(CNC(=O)c2cnn(-c3ccccc3)c2C(F)(F)F)cc1` the remaining binding was 92% (cell-free assay; competition with immobilised ligand; 0.1 µM).
